Experimental data taken from ChEMBL document CHEMBL1133296, “Synthesis and 5-hydroxytryptamine (5-HT) activity of 2,3,4,4a-tetrahydro-1H-pyrazino[1,2-a]quinoxalin-5-(6H)ones and 2,3,4,4a,5,6-hexahydro-1H-pyrazino[1,2-a]quinoxalines” (Bioorg Med Chem Lett, 2000).

Columns and labels:
[1] = biological target: T1, 5-hydroxytryptamine receptor 2C (Homo sapiens) (UniProt P28335); test: Inhibitory activity using [3H]mesulergine as radioligand with receptor membranes isolated from a CHO-k cell line expressing the human 5-hydroxytryptamine 2C receptor at a concentration of 1 uM; type: cell-free
T1 sequence (whole entry): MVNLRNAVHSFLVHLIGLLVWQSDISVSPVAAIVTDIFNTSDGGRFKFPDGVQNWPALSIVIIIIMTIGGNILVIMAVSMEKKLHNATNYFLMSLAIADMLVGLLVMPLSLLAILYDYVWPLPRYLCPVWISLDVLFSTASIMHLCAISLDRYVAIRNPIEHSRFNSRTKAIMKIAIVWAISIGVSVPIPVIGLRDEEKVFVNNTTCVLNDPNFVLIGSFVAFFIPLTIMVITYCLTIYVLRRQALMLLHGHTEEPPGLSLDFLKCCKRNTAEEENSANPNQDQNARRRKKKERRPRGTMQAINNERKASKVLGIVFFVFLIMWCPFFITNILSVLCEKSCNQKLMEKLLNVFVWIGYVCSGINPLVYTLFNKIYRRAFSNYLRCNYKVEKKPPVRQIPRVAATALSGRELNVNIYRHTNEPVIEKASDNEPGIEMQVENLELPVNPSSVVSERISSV

[2] = biological target: T2, 5-hydroxytryptamine receptor 2C (Homo sapiens, UniProt P28335); test: Binding affinity using [3H]mesulergine as radioligand with receptor membranes isolated from a CHO-k cell line expressing the human 5-hydroxytryptamine 2C receptor
T2 sequence (P28335 whole entry): T1 sequence (whole entry)
Method in brief: (§1)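 Competition binding used human 5-HT2C CHO membranes. [125I]DOI labelled agonist sites and [3H]mesulergine labelled antagonist sites. IC50 came from nine-point concentration curves, each point in triplicate. Ki was calculated by Cheng-Prusoff: Ki = IC50/(1 + [radioligand]/Kd).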

[3] = biological target: T2, 5-hydroxytryptamine receptor 2C; test: Binding affinity using [125I]DOI as radioligand with membranes isolated from a CHO-k cell line expressing the human 5-hydroxytryptamine 2C receptor; method in brief: as §1
Rattus norvegicus [4] = test: Concentration required to decrease food intake in Sprague-Dawley rats when compound administered orally; type: functional; settings: po
Method in brief: (§2)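 Male Sprague-Dawley rats were fasted 24 h, then given vehicle or test dose, ip or po. Powdered chow was returned and 2 h food intake was recorded. Each animal was fasted twice weekly (Monday, Thursday) and tested the following day. Groups were compared by one-way ANOVA with post hoc t-tests, and ED50 was calculated.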

[5] = Emax values indicate relative efficacy compared to a maximally effective 5-HT2c (5-HT) concentration.; type: functional
Method in brief: (§3)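 CHO cells stably expressing human 5-HT2C were labelled overnight with myo-[3H]inositol, washed, and preincubated 30 min in medium containing LiCl. Agonist was then added at 10^-10 to 10^-5 M for 30 min. [3H]IP was counted by liquid scintillation and expressed as % of the maximal 5-HT response. EC50 came from six-point curves in duplicate, fitted by a three-parameter logistic; Emax is relative to maximal 5-HT.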

Rattus norvegicus [6] = test: Concentration required to decrease food intake in Sprague-Dawley rats when compound administered intraperitoneally; type: functional; settings: ip; method in brief: as §2
[7] = biological target: T2, 5-hydroxytryptamine receptor 2C; test: Agonistic activity for 5-HT2c (5-HT2C) by measuring [3H]inositol monophosphate fromation in CHO cells in which the human 5-HT2C receptor subtype was stably expressed; type: functional, cell-based; method in brief: as §3

Structure (SMILES) | inhibition [1] [%] | Ki [2] [nM] | Emax [5] [%] | further results
O=C1Nc2c(F)cccc2N2CCNCC12 (centres undefined) | 48 |  |  | 
O=C1Nc2ccc(Cl)cc2N2CCNCC12 (centres undefined) | 67 |  |  | 
O=C1Nc2ccc(Cl)c(Cl)c2N2CCNCC12 (centres undefined) |  | 1700 |  | Ki [3]: 1000 nM
CN1C(=O)C2CNCCN2c2ccccc21 (centres undefined) | 9 |  |  | 
O=C1Nc2cc(C(F)(F)F)ccc2N2CCNCC12 (centres undefined) | 46 |  |  | 
O=C1Nc2ccccc2N2CCNCC12 (centres undefined) | 25 |  |  | 
NC(=O)c1ccc2c(c1)NC(=O)C1CNCCN21 (centres undefined) | 5 |  |  | 
O=C1Nc2cc(Cl)ccc2N2CCNCC12 (centres undefined) | 33 |  |  | 
O=C1Nc2cc(Cl)c(Cl)cc2N2CCNC[C@H]12 |  | 32 | 112 | ED50 (Rattus norvegicus [4]): 10 mg/kg; Ki [3]: 3 nM; ED50 (Rattus norvegicus [6]): 2 mg/kg
O=C1Nc2cc(NC(=O)C(F)(F)F)ccc2N2CCNCC12 (centres undefined) | 21 |  |  | 
O=C1Nc2cc(Cl)c(Cl)cc2N2CCNC[C@@H]12 |  | 285 | 88 | 
O=C(c1ccccc1)c1ccc2c(c1)NC(=O)C1CNCCN21 (centres undefined) |  | 9200 |  | Ki [3]: 2150 nM
O=C1Nc2ccc(F)cc2N2CCNCC12 (centres undefined) | 26 |  |  | 
O=C1Nc2cc(C(F)(F)F)c(Cl)cc2N2CCNC[C@H]12 |  | 160 | 97 | 
O=C1Nc2ccccc2N2CCNC[C@@H]12 | 10 |  |  | 
O=C1Nc2cc(C(F)(F)F)c(Cl)cc2N2CCNC[C@@H]12 |  | 3600 | 85 | 
Clc1cc2c(cc1Cl)N1CCNC[C@@H]1CN2 |  | 88 | 107 | Ki [3]: 7 nM; EC50 [7]: 49 nM
O=C1Nc2c(Cl)cccc2N2CCNCC12 (centres undefined) | 15 |  |  | 

Structure (SMILES) | inhibition [1] [%] | Ki [2] [nM] | Emax [5] [%] | further results
CCCCN(CCCC)c1ccc2c(c1)NC(=O)C1CNCCN21 (centres undefined) | 7 |  |  | 
Cc1ccc2c(c1)N1CCNCC1C(=O)N2 (centres undefined) | 0 |  |  | 
Nc1ccc2c(c1)NC(=O)C1CNCCN21 (centres undefined) | 0 |  |  | 
COc1ccc2c(c1)N1CCNCC1C(=O)N2 (centres undefined) | 36 |  |  | 
Clc1cc2c(cc1Cl)N1CCNCC1CN2 (centres undefined) |  | 18 | 96 | EC50 [7]: 7.6 nM
COC(=O)c1ccc2c(c1)NC(=O)C1CNCCN21 (centres undefined) | 1 |  |  | 
O=C1Nc2ccc(Cl)cc2N2CCNC[C@H]12 |  | 238 | 95 | Ki [3]: 34 nM; EC50 [7]: 86 nM
O=C1Nc2cccc(Cl)c2N2CCNCC12 (centres undefined) | 8 |  |  | 
O=C1Nc2ccccc2N2CCNC[C@H]12 | 47 |  |  | 
O=C1Nc2ccc(O)cc2N2CCNCC12 (centres undefined) | 24 |  |  | 
FC(F)(F)c1cc2c(cc1Cl)N1CCNC[C@@H]1CN2 |  | 92 | 76 | Ki [3]: 17 nM; EC50 [7]: 19 nM
Clc1cc2c(cc1Cl)N1CCNC[C@H]1CN2 |  | 61 | 82 | Ki [3]: 8 nM; EC50 [7]: 45 nM
c1ccc2c(c1)NCC1CNCCN21 (centres undefined) | 22 |  |  | 
O=C1Nc2cc(C(F)(F)F)c(Cl)cc2N2CCNCC12 (centres undefined) |  | 84 | 108 | Ki [3]: 9 nM; EC50 [7]: 136 nM
O=C1Nc2cc(F)ccc2N2CCNCC12 (centres undefined) | 7 |  |  | 
O=C1Nc2c(Cl)cc(Cl)cc2N2CCNCC12 (centres undefined) |  | 368 |  | 
O=C1Nc2cc(F)c(F)cc2N2CCNCC12 (centres undefined) |  | 1800 |  | 
O=C1Nc2cc(Cl)c(Cl)cc2N2CCNCC12 (centres undefined) |  | 58 | 110 | Ki [3]: 4 nM
